Measurements published in article PMC9574760 (Food Chemistry: Molecular Sciences, 2022).
Ends that are not written are not given here.

Key:
porcine pepsin = test: In vitro simulated gastric digestion stability, RP-HPLC; assay type: in vitro ADME; settings: pig, simulated gastric fluid with porcine pepsin, pH 2
Outline: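 Test peptide was digested with […] porcine pepsin at pH 2.0 ([…] KCl-HCl) and an enzyme:substrate ratio of 1:30 (w/w). Digestion ran 2 h at 37℃, shaking at 170 rpm. Enzyme was inactivated in boiling water for 10 min and the digest centrifuged at 6000 × g for 15 min. Peptide before and after digestion was compared by C18 RP-HPLC with water/0.1 % TFA and acetonitrile/0.1 % TFA, 1.0 mL/min, 220 nm detection; triplicate.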

elastase [1] = molecular target: T1, elastase (Sus scrofa, UniProt P00772); test: Elastase inhibition test; assay type: biochemical
T1 sequence (P00772 27-266): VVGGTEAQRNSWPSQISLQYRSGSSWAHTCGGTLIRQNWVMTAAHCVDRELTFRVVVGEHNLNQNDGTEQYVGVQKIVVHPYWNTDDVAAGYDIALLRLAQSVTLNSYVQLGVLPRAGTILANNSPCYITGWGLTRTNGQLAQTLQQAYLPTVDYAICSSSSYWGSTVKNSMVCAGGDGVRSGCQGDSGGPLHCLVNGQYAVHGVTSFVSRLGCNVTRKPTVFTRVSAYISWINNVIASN
Outline: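 Elastase from the commercial supply; test compound in 50 mM Tris-HCl, pH 8.0. The 1 mM substrate solution and the sample (buffer for the negative control) were mixed and A410 was read. Then 100 mU/mL elastase was added and incubated 5 min at 25℃, stopped with 2 M HCl, and A410 was read again. EGCG reference at 0.5 mg/mL; three independent experiments.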

elastase [2] = molecular target: T1, elastase; settings: bovine elastin peptides; ref Liu, Su, Zhou, Zhang, Zheng, & Zhao, 2018; cited from earlier work

| Substance | remaining at 2 h, 1 mg/mL (porcine pepsin) [%] | IC50 (elastase [1]) [µM] | elastase inhibitory activity (in words) (elastase [2]) |
| --- | --- | --- | --- |
| FFVPF [FFVPF, Phe-Phe-Val-Pro-Phe] | 87.5 ± 1.24 | 715 |  |
| GLGPGVG |  |  | weakly active |
| GLPY |  |  | most active |
| GPGGVGAL |  |  | weakly active |
